The target in assay [1] is Serine hydrolase RBBP9 (Mus musculus) (UniProt O88851). The conditions noted are these: Neuro2a, 3 nM.
In assay [2] the target is Tissue-type plasminogen activator (Mus musculus) (UniProt P11214). The conditions noted are these: Neuro2a, 3 nM.
In assay [3] the target is T1, Serine beta-lactamase-like protein LACTB, mitochondrial (Mus musculus) (UniProt Q9EP89).
T1 sequence (whole entry): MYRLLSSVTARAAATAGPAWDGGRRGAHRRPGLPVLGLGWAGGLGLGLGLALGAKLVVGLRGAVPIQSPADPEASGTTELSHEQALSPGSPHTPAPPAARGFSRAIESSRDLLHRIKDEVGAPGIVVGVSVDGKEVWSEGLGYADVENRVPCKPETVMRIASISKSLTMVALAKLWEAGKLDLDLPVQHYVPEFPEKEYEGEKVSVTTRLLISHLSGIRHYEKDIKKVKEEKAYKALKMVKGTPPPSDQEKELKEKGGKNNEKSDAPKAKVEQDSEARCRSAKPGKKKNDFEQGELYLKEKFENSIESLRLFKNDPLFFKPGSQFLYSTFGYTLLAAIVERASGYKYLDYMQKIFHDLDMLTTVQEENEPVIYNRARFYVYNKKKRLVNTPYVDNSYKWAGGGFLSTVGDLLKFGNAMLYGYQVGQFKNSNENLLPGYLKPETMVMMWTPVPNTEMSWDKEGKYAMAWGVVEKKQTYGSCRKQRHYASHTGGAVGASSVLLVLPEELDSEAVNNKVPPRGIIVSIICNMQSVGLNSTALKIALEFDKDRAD
The note with it: Neuro2a, 3 nM.

Assay [4] concerns the target T2, Platelet-activating factor acetylhydrolase IB subunit alpha1 (Mus musculus) (UniProt Q61205).
T2 sequence (whole entry): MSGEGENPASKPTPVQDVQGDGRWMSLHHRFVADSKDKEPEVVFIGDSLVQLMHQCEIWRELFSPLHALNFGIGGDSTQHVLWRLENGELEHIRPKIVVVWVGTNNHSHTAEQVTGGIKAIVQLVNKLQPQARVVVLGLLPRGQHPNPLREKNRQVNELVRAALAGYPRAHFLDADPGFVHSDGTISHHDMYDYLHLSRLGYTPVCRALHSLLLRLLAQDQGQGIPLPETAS
The note with it: Neuro2a, 3 nM.

In assay [5] the target is Patatin-like phospholipase domain-containing protein 7 (Mus musculus) (UniProt A2AJ88). The note with it: Neuro2a, 3 nM.
For assay [6], the target named is T3, Glutamyl-tRNA(Gln) amidotransferase subunit A, mitochondrial (Mus musculus) (UniProt Q9CZN8).
T3 sequence (whole entry): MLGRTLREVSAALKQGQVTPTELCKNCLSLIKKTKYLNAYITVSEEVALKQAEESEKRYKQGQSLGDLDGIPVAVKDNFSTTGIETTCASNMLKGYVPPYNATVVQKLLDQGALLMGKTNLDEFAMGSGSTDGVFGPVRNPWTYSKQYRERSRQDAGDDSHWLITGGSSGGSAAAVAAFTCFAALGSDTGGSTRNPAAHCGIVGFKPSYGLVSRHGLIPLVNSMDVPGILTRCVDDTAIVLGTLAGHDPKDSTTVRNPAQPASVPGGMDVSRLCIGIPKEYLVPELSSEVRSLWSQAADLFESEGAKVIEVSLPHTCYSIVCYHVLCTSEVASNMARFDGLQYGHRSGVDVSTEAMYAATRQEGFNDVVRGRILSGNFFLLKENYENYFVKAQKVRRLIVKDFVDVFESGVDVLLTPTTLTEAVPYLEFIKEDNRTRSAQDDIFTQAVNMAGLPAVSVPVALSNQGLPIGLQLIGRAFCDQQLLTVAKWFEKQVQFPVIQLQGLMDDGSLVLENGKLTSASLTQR
The note with it: Neuro2a, 3 nM.

For assay [7], the target named is T4, 85/88 kDa calcium-independent phospholipase A2 (Mus musculus) (UniProt P97819).
T4 sequence (whole entry): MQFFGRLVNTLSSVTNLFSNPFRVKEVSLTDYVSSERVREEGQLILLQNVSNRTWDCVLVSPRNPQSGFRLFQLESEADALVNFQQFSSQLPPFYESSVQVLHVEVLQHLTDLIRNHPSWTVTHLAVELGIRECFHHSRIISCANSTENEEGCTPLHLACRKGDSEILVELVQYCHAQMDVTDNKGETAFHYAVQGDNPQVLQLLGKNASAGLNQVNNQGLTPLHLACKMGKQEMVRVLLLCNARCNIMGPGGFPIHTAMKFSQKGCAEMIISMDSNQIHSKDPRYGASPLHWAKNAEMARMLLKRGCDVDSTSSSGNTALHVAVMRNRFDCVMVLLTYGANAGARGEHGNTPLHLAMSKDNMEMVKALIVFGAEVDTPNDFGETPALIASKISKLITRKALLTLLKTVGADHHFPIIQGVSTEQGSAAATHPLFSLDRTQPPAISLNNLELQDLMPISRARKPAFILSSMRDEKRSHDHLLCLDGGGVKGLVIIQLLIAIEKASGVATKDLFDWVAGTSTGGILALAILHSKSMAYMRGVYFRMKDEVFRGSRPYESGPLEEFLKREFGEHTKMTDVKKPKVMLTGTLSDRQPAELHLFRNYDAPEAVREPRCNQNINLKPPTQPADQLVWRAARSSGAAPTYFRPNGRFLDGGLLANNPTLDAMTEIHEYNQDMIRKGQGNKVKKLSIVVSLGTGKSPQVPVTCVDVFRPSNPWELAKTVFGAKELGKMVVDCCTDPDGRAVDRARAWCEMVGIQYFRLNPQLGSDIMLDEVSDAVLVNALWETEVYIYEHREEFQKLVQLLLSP
The note with it: Neuro2a, 3 nM.

Assay [8] concerns the target Acyl-protein thioesterase 2 (Mus musculus) (UniProt Q9WTL7). The conditions noted are these: Neuro2a, 3 nM.
The target of assay [9] is T5, Monoacylglycerol lipase ABHD6 (Mus musculus) (UniProt Q8R2Y0).
T5 sequence (whole entry): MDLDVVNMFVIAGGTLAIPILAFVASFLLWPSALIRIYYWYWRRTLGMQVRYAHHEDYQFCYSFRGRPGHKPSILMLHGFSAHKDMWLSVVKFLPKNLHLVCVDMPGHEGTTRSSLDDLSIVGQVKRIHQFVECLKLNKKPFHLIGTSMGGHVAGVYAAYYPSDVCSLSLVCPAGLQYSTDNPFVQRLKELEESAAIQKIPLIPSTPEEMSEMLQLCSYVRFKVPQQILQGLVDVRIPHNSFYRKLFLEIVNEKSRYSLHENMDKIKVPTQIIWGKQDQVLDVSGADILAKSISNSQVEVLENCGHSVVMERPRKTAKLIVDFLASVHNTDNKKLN
The assay can be described thus: Inhibition of ABHD6 in FP-rhodamine-labelled mouse brain membrane at 1 nM preincubated for 30 mins followed by FP-rhodamine labelling measured after 30 mins by gel-based competitive ABPP assay. Format: tissue-based. Put shortly:
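Mouse brain membrane proteome (1 mg/mL) preincubated with compound for 30 min at 37 °C, then labelled with FP-rhodamine or HT-01 (1 μM final) for 30 min at 37 °C. Quenched in SDS loading buffer, run on 10% SDS-PAGE and scanned for in-gel fluorescence. Bands assigned by gel migration.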

Tissue-type plasminogen activator (Mus musculus), sequence (P11214 whole entry): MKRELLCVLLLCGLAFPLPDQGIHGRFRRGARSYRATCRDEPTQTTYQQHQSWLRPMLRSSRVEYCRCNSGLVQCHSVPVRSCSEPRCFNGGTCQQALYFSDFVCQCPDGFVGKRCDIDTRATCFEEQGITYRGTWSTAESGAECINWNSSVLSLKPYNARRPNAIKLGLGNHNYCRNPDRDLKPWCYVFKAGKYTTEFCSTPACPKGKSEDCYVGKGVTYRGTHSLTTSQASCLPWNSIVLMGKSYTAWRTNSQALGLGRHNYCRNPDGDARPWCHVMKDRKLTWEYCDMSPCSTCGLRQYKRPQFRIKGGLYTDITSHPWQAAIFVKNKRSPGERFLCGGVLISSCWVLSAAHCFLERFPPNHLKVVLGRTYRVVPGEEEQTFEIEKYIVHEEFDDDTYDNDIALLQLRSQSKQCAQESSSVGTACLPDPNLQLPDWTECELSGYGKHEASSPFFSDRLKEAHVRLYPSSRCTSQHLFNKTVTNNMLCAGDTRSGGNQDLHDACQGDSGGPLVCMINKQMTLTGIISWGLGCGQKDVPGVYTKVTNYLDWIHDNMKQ
Serine hydrolase RBBP9 (Mus musculus), sequence (O88851 whole entry): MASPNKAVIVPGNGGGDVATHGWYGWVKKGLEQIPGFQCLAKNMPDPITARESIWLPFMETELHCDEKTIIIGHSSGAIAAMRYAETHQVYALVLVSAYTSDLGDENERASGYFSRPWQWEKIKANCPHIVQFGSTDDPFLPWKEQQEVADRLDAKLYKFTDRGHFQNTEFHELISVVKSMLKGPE
Patatin-like phospholipase domain-containing protein 7 (Mus musculus), sequence (A2AJ88 whole entry, the tested form may be a part): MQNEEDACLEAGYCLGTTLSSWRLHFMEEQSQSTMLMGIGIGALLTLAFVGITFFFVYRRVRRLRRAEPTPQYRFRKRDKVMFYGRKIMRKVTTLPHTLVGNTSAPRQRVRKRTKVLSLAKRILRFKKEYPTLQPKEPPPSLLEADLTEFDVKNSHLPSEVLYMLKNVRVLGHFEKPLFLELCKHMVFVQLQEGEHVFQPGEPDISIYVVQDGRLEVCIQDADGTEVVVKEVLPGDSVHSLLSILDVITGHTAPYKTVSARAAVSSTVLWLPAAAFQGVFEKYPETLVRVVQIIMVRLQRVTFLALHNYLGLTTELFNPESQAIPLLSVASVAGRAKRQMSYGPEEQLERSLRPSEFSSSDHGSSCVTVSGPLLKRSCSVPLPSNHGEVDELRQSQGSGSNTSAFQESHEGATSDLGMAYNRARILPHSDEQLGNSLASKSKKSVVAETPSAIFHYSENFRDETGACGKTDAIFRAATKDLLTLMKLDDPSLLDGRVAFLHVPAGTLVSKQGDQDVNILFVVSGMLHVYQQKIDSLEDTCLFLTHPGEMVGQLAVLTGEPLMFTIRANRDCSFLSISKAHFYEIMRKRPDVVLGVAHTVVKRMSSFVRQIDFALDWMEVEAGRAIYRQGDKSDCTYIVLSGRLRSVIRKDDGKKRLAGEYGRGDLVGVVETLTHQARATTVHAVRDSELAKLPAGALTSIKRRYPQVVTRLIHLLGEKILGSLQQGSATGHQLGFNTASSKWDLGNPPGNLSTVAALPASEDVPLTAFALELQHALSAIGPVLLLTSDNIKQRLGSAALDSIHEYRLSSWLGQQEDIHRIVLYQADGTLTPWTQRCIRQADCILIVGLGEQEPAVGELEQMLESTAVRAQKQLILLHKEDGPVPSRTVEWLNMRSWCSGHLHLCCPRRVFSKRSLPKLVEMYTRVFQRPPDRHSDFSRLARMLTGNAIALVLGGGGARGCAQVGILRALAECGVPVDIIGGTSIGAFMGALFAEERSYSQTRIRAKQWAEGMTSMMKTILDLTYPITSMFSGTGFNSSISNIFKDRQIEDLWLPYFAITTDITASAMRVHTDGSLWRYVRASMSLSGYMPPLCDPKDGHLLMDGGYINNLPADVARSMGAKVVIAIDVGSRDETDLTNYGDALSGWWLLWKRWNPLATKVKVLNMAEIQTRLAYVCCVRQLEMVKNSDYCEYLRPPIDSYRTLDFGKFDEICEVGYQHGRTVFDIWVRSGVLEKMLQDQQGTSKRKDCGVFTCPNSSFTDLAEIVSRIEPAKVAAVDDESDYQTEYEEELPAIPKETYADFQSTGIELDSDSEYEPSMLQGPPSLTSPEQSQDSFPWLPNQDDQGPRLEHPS
Acyl-protein thioesterase 2 (Mus musculus), sequence (Q9WTL7 whole entry): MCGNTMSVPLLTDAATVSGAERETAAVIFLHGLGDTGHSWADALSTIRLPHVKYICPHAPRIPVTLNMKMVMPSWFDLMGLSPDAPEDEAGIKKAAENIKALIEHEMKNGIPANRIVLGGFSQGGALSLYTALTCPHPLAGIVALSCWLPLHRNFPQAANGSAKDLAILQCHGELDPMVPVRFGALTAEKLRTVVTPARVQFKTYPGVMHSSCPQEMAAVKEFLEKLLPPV

With `O=C(N1CCCCC1c1ccccc1)n1cc(-c2ccc(-c3cccc(CO)c3)cc2)nn1` (racemic), the inhibition in assay [1], in assay [2], in assay [3], in assay [4], in [5] and in assay [6] was less than 50% in each case. The inhibition was less than 50% in assay [7], less than 50% in assay [8] and 29% in assay [9].
`O=C(c1cccc(-c2ccc(-c3cn(C(=O)N4CCCCC4c4ccccc4)nn3)cc2)c1)N1CCCCC1` (racemic): the inhibition in [1], in [2], in assay [3], in assay [4], in assay [5] and in [6] was less than 50% each time. For the same molecule, the inhibition in assay [7] was less than 50%; in [8], less than 50%; in [9] it was 51%.
For `O=C(O)c1cccc(-c2ccc(-c3cn(C(=O)N4CCCCC4Cc4ccccc4)nn3)cc2)c1` (racemic), the inhibition in assay [1], in assay [2], in assay [3], in assay [4], in assay [5] and in assay [6] was less than 50% in each case. Besides, the inhibition in [7] was less than 50%; in assay [8], less than 50%; in [9] it was 62%.

The record behind these values is ChEMBL document CHEMBL3259629, “Discovery and optimization of piperidyl-1,2,3-triazole ureas as potent, selective, and in vivo-active inhibitors of α/β-hydrolase domain containing 6 (ABHD6)” (J Med Chem, 2013).
